Experimental data taken from the RNAGym collection of RNA variant scans (doi:10.1126/science.aae0568).
This sample holds only a part of the variants without activity.

B1: tRNA (parent)
chain: GUUCCGUUGGCGUAAUGGUAACGCGUCUCCCUCCUAAGGAGAAGACUGCGGGUUCGAGUCCCGUACGGAACG

Variants of: B1
Experiment: yeast fitness relative to wild type (ratio to wild type); higher = fitter; tRNA-Arg(CCU), competitive growth, 37 C, YPD
How it was run: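 Gene amplicons from the start population and from each of six end populations were read by 100-nucleotide paired-end sequencing. Those end populations came from pooled Saccharomyces cerevisiae strains carrying tRNA-Arg(CCU) gene variants at the native locus, competed in YPD at 37°C for 24 hours. Fitness relative to wild type was worked out from changes in genotype frequencies. Genotypes needed ≥ 100 starting reads, and estimates < 0.5 were set to 0.5.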

Row | Variant | yeast fitness
1 | U3G G9C A20G C29A G67U | ≤ 0.5
2 | A20G U59G A65U | 1.05
3 | C4U G18A G23C C24G C46G | ≤ 0.5
4 | U2A A20G C24G C30G | ≤ 0.5
5 | A45U G51A | 0.919
6 | U16C A43U G51C A57C C60G G67A | ≤ 0.5
7 | C5G C27U C62U | 0.626
8 | C5A G6C C11G C22U C46U G56A | ≤ 0.5
9 | A20C C66A | 0.697
10 | C46G U54C C60A C62A | ≤ 0.5
11 | U8G G51A A65C C66U | ≤ 0.5
12 | A20C A21G C66U | 0.737
13 | A14G G17A A37U A43U C62G | ≤ 0.5
14 | A14U G17A C22U | ≤ 0.5
15 | U7G A40C U47A | ≤ 0.5
16 | G12A A21U C66U A69C | ≤ 0.5
17 | C4U C49U G58C | 0.782
18 | G9A A36G G68U | 0.743
19 | C30A C49U | 0.898
20 | G25C A42U C46U | 0.502
21 | C24G G58C | 0.573
22 | C5G C31U A36C G38A G56A A70U | ≤ 0.5
23 | C31A U53C | 0.571
24 | C11G G17A C30G U59G | ≤ 0.5

Row | Variant | yeast fitness
25 | C29A C31U A40U | ≤ 0.5
26 | G6A G9C A42U | ≤ 0.5
27 | U26A U35A G48C | ≤ 0.5
28 | C33A G50U | 0.524
29 | C11G A57C | 0.571
30 | G9C G52A | 0.564
31 | C11U A21C U35A A42U C46G | ≤ 0.5
32 | G10C A14G C66U | 0.505
33 | C30G G41C A70U | ≤ 0.5
34 | A15G C22G A36U A40G A69U | ≤ 0.5
35 | A14C G18A G44A U59C C66G | ≤ 0.5
36 | G18C C33G A40G C61U | ≤ 0.5
37 | C11G U13C C27A U35A G48A U59C | ≤ 0.5
38 | A37C A43U U47C A69U | 0.688
39 | U2G A40U C49A G58C G63C | ≤ 0.5
40 | A36G C55A A69U | 0.635
41 | C4U C11A | 0.61
42 | G12A A36G C55U A69U | ≤ 0.5
43 | G51C C61G | 1.04
44 | C5G G10A C11G U16G C33G U59C | ≤ 0.5
45 | U32A G41A C61A | ≤ 0.5
46 | U16C A21G A70C | 0.725
47 | C49G A57G | 0.719
48 | U7C A15C G38A A45G G52A C61G C66U | ≤ 0.5

Row | Variant | yeast fitness
49 | C5A A43G C55U C66G | ≤ 0.5
50 | C24G G44C C66U | ≤ 0.5
51 | U8C C11G A15U A20G A21G G38C C60G | 0.568
52 | G23C C29G A43U G50A G68U | ≤ 0.5
53 | U3C C46U A65U | 0.739
54 | C31U A70G | 1.1
55 | U8A C31U | 0.631
56 | G6C C33U A43G G58A C60U | 0.554
57 | A57G C66A | 0.652
58 | U13G A14C A42U G51A U54A G56A | ≤ 0.5
59 | U19A A20U U35C | 0.82
60 | C30G C49A U54G A65G | ≤ 0.5
61 | A21C C55A A57U | 0.535
62 | G6C C22A G41A G44A C46A G52A C66U | ≤ 0.5
63 | G48A A57U A65U C66A | ≤ 0.5
64 | C46U U59A | 0.877
65 | G12A A37C A45C G52C A70U | ≤ 0.5
66 | G10A C62G | 0.64
67 | G9C C30G U53C | ≤ 0.5
68 | G6A U26A G48C | 0.557
69 | G23C C31U C55A | ≤ 0.5
70 | C5G A20G C31A | ≤ 0.5
71 | C5G C27G G38C G56C | ≤ 0.5
72 | C24U C49G G56C | ≤ 0.5

Row | Variant | yeast fitness
73 | A20U A36G U54C C55G | ≤ 0.5
74 | G44C A57G | 0.895
75 | A15U G18C C29G | 0.571
76 | U3A A37G G41A | ≤ 0.5
77 | C27A C30G | 0.634
78 | U28C C62U U64C | 0.7
79 | C27U U28G C31A C46U | ≤ 0.5
80 | G6C A37C G58C U59C | ≤ 0.5
81 | A20G A45G C49U | 0.687
82 | C11U C31G C46G C66U | 0.564
83 | G6C A14G U16C A42U G52U | ≤ 0.5
84 | A21G C49G | 1.13
85 | A21G C49A | 0.736
86 | A42U G56A C62A | 0.586
87 | C5U A57C G58C U59G C66U | ≤ 0.5
88 | G39A G44A G50A | 0.607
89 | A21U C22U G48A A57U | ≤ 0.5
90 | U3A C11U U13C C31A | ≤ 0.5
91 | U7A C31G U64A C66U G68C | ≤ 0.5
92 | C24G C29U A42G G51C | ≤ 0.5
93 | C11U U26G U28C C49A G58C C62U | 0.527
94 | C5G C55U C61A A65U | 0.669
95 | C4A C30G U47C C49G | ≤ 0.5
96 | C30U C33A G41C A42U | ≤ 0.5

Row | Variant | yeast fitness
97 | G56C G67A | 0.592
98 | C4G A14U C60A | 0.553
99 | A36U G44A A70G | ≤ 0.5
100 | U3C U32G A37G | ≤ 0.5
101 | A15C U19G C55G | ≤ 0.5
102 | U8C A20G | 0.941
103 | A21U C29G G58A | ≤ 0.5
104 | G23C U32C | 0.72
105 | U13C C30G U35C | ≤ 0.5
106 | C22A G67C | 0.701
107 | U35C A70G | 0.781
108 | U35C C46G | 0.906
109 | C24A A36C A37C C46U C62G | ≤ 0.5
110 | U3G C5U U32C G41C C49U G67A | ≤ 0.5
111 | C5U C31G C33G C34U G68A | 0.671
112 | G18C G44A G68A | ≤ 0.5
113 | U26C C27G | 0.588
114 | U19C A40U C55U A65G | ≤ 0.5
115 | C61U U64G | 0.674
116 | U2A A45C C55A | ≤ 0.5
117 | U2G G9C | 0.755
118 | C34U A45C A69C A70C | 0.569
119 | A14U A37C | 0.627
120 | C11A U16G C33U | ≤ 0.5

Row | Variant | yeast fitness
121 | U2G A45C G48A | 0.622
122 | U8C A21U G56C G63A U64C G67C | ≤ 0.5
123 | U13A C24U C55A G58C | ≤ 0.5
124 | U7C A36C A57U C61A C66A | ≤ 0.5
125 | C34A A42C U59A G67C | ≤ 0.5
126 | C22U A42G | 0.794
127 | A15U G23C A37G | ≤ 0.5
128 | G12A G68A | 0.771
129 | A15C A42G G67C | ≤ 0.5
130 | G58A G63C | 0.784
131 | U19A A43U C55G | 0.55
132 | A14C G18A C29G A42C | ≤ 0.5
133 | U26A A69U | 1.03
134 | C49U C60A | 0.668
135 | U3G G25A C61U | 0.733
136 | G18A G50C | 0.615
137 | G9A U19C A69C | 0.834
138 | U26A C61U | 0.817
139 | U7C C31G G38C A43U C62G | ≤ 0.5
140 | C31U A37C G63A | ≤ 0.5
141 | G17C C24G C46G | 0.519
142 | C24A G50A C66U | 0.5
143 | C5U G12C A21C C24A G41C U53A | ≤ 0.5
144 | G12C C30U | 0.694

Row | Variant | yeast fitness
145 | G17C A20G G51A | ≤ 0.5
146 | A57G C60U A70U | ≤ 0.5
147 | A14U C22U G25A C55G C60U G68C | ≤ 0.5
148 | A37U A43U G48C | 0.514
149 | C24U C29U A42G U59C | ≤ 0.5
150 | C5U A65U A69U | 0.623
151 | C4G G12A C49U C60A C61A | ≤ 0.5
152 | G6A U13C C27G A37U C60A | ≤ 0.5
153 | C4U U19A C31G A65C C66U | ≤ 0.5
154 | A15C C34A C46U | 0.614
155 | C5G C22G C66U | ≤ 0.5
156 | C5G C27G C61U | ≤ 0.5
157 | G9A U64A | 0.811
158 | G10C A14U G25A C27U U53C A70G | 0.536
159 | G50A C55A C66A | 0.543
160 | C27A A57C | 0.669
161 | U59C U64A | 0.677
162 | C24U C46A C55U G58C | 0.793
163 | C11G A21G C29G A40C U54A | ≤ 0.5
164 | C4A G17A G41A | 0.525
165 | U7A G41C U54A C62U A70U | ≤ 0.5
166 | U13C U47C C62G | ≤ 0.5
167 | U35C A37U A43C C46U C49U G68A | ≤ 0.5
